{"data": "Measurements collected from several papers", "effect on": "enzyme activity", "action": "inhibitor", "ABL1 T315I": "Tyrosine-protein kinase ABL1 (ABL1, Homo sapiens, UniProt P00519, T315I)", "ABL1 Y253F": "Tyrosine-protein kinase ABL1 (ABL1, Homo sapiens, UniProt P00519, Y253F)", "ABL1": "Tyrosine-protein kinase ABL1 (ABL1, Homo sapiens, UniProt P00519)", "note": "Compare with care: the assays were run in different laboratories."}
{"SMILES": "COc1cc(-c2cc(-c3ccc(N4CCNCC4)cc3)cnc2N)cc(OC)c1OC", "target": "Tyrosine-protein kinase ABL1 (ABL1, Homo sapiens, UniProt P00519, Q252H)", "conditions": "1 µM", "inhibition": "96%"}
{"SMILES": "O=C(CSc1nc2nccnc2c(=O)n1CCc1ccccc1)Nc1nccs1", "target": "ABL1 T315I", "conditions": "10 µM", "inhibition": "2%"}
{"SMILES": "COc1cc2ncnc(Nc3ccc(Oc4ccccc4)c(C)c3C)c2cc1OC", "target": "ABL1 Y253F", "conditions": "1 µM", "inhibition": "2%"}
{"SMILES": "CC/C(=N\\NC(=O)NCc1cccc(O)c1)c1ccc(O)c(C)c1O", "target": "ABL1 T315I", "conditions": "0.1 µM", "inhibition": "-1.5%"}
{"SMILES": "CNc1cccc2cc(C(=O)Nc3ccc(C(=O)O)cc3)c(=O)[nH]c12", "target": "ABL1", "conditions": "10 µM", "inhibition": "1.8%"}
{"SMILES": "CN(C)C1CCN(CC#Cc2nn(C3CCCC3)c3nc(NCc4ccccc4)ncc23)C1 (stereo not drawn)", "target": "ABL1", "assay": "FRET", "conditions": "10 µM", "inhibition": "31%"}
{"SMILES": "CNC(=O)c1cc2c(Oc3ccc(NC(=O)C4(C(=O)Nc5ccc(F)cc5)CC4)cc3)ccnc2cc1OC", "target": "ABL1 Y253F", "assay": "radiometric", "conditions": "1 µM", "inhibition": "78%"}
{"SMILES": "COc1cc2ncnc(Nc3ccc(Oc4ccccc4)cc3C)c2cc1OC", "target": "ABL1 T315I", "conditions": "1 µM", "inhibition": "5%"}
{"SMILES": "CS(=O)(=O)Nc1cccc(-c2csc(NC(=O)CSc3nc4nccnc4c(=O)n3CCc3ccccc3)n2)c1", "target": "ABL1", "conditions": "10 µM", "inhibition": "2%"}
